Measurements collected from several papers.
Target: Protein-tyrosine kinase 2-beta (PTK2B, Homo sapiens, UniProt Q14289)

The inhibition of `Cn1cc(-c2cc(F)cc(N3CCn4c(cc5c4CCCC5)C3=O)c2CO)cc(Nc2ccc(N3CCN(C4COC4)CC3)cn2)c1=O` is reported as 6% (enzyme activity; inhibitor; 0.1 µM).
For `Cn1cncc1[C@@](O)(COc1ccc(C#N)cc1-c1ccc(OC(F)(F)F)cc1)c1ccc(C#N)cc1`, the remaining binding was 100% (cell-free assay; competition with immobilised ligand; 1 µM).
With `Cc1nn(C)cc1-c1nc2c(N3CCN(Cc4ccc(Cl)cc4)CC3)c(Cl)cnc2[nH]1` the remaining binding was 100% (binding; competition with immobilised ligand; 1 µM).
With `N#CC1(c2ccccn2)CCN(Cc2cc(C(=O)O)c(=O)n3ccccc23)CC1` the remaining binding was 100% (cell-free assay; competition with immobilised ligand; 1 µM).
`Nc1ncc(-c2nc(N3CCOCC3)nc(N3CCOCC3)n2)c(C(F)F)n1` gave a remaining binding of 70% (binding; competition with immobilised ligand; 10 µM).
`COc1ncccc1-c1cnn2ccc(N3CCN(C(=O)OC(C)C)CC3)nc12` has a remaining binding of 100% (binding; competition with immobilised ligand; 1 µM).
The inhibition of `Cn1cc(-c2cccc(N3CCc4c(sc5c4CC(C)(C)C5)C3=O)c2CO)cc(Nc2ccncn2)c1=O` is reported as 2% (enzyme activity; inhibitor; 1 µM).
For `O=c1[nH]c2ccccc2n1C1CCN(Cc2ccc(-c3[nH]c4cc5ncnc5cc4nc3-c3ccccc3)cc2)CC1`, the remaining activity was 105% (enzyme activity; 0.5 µM).
